Results on 1 compound are retold here after ChEMBL document CHEMBL3612019, “Revisiting 1,3,4-Oxadiazol-2-ones: Utilization in the Development of ABHD6 Inhibitors” (Bioorg Med Chem, 2015).

The source made the active and inactive calls. The calls are words filed in the database; no cut-off is given here.

The test deals with T1, Fatty-acid amide hydrolase 1 (Mus musculus) (UniProt O08914).
T1 sequence (whole entry): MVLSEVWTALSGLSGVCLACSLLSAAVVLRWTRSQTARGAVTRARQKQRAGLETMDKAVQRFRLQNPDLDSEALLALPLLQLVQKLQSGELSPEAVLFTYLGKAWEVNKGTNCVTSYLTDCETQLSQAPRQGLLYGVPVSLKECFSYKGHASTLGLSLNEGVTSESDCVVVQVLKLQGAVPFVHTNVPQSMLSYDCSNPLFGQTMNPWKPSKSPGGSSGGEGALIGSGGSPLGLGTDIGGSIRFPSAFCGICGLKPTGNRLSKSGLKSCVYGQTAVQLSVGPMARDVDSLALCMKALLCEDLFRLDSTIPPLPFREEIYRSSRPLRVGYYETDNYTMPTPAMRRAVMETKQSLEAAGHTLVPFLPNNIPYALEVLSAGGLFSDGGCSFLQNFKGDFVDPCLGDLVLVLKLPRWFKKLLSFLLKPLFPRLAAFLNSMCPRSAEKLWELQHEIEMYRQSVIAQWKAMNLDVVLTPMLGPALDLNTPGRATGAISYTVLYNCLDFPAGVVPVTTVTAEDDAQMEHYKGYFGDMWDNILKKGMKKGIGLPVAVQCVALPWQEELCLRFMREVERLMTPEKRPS
Nature of the test: Inhibition of FAAH in mouse whole brain membranes at 32.5 uM incubated for 1 hr by TAMRA-FP probe based competitive activity-based protein profiling assay. Format: cell membranes. The note with it: Membrane. The essentials:
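Competitive ABPP on mouse brain membranes (100 µg) treated 1 h with DMSO or inhibitor. TAMRA-FP labelling then ran 1 h at RT (final probe 2 µM). Reaction was quenched with gel loading buffer and proteins resolved by 10% SDS–PAGE for fluorescent band read-out. WWL70 located the ABHD6 band. Gels are representative of two experiments.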

As for `COc1nn(Cc2cccc(N)c2)c(=O)o1`, the inhibition result was “Active”.
